Results from article PMC4238785 (British Journal of Clinical Pharmacology, 2014).
Where two headings read alike, the source gives them in different places.

Key:
[1] = assay type: in vivo, human; details: for Tmax / Vd/F: male, human, plasma, po
Outline: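 Healthy subjects received a single oral 20 mg test-compound dose with 240 ml water after an overnight fast, continued to 4 h. Period 2, after a 5−7 day washout: CYP3A4 inhibitor 400 mg orally once daily for 7 days, co-dosed on day 5. Plasma was sampled predose–72 h, acidified (citrate, pH 1.5) and run by chiral LC-MS. Ratios: ANOVA (log values, period and subject effects), least-square geometric means, 90% CI.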

[2] = midazolam with rifampicin; cited from earlier work
[3] = assay type: in vivo, human
Outline: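 Healthy subjects fasted overnight and received a single oral 30 mg test-compound dose in each of three periods. After a 4-day washout, it was followed 5 min later by 600 mg i.v. inducer over 30 min. Then 600 mg oral inducer daily on days 7–21, co-dosed on day 20. Plasma (predose–48 h) was citric-acid stabilised, extracted with MTBE and run by achiral LC-MS. Ratios: ANOVA of log values, geometric-mean 90% CI.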

CYP3A4 = details: [14C]-apremilast, in vitro; cited from earlier work
CYP1A2 = details: [14C]-apremilast, in vitro; cited from earlier work
CYP2A6 = details: [14C]-apremilast, in vitro; cited from earlier work
MDR1 = details: in vitro studies, no reference given; cited from earlier work
OATP1B1 = details: in vitro studies, no reference given; cited from earlier work
OATP1B3 = details: in vitro studies, no reference given; cited from earlier work
[4] = cited from earlier work
[5] = acidic conditions; no reference given; cited from earlier work
[6] = apremilast 20 mg with ketoconazole 400 mg once daily vs alone
[7] = apremilast given with ketoconazole vs alone
[8] = with ketoconazole vs apremilast 20 mg alone, least-square geometric means
[9] = multiple oral doses of rifampicin vs apremilast alone
[10] = with i.v. rifampicin vs apremilast 30 mg alone, least-square geometric means

CCOc1cc(C(CS(C)(=O)=O)N2C(=O)c3cccc(N)c3C2=O)ccc1OC (stereo not drawn) [CC-10055]
concentrations in urine ([1]; KETO study): no detectable concentrations | overall metabolite to parent ratios in plasma ([1]; KETO study): ≤ 5%

Cc1ncc2n1-c1ccc(Cl)cc1C(c1ccccc1F)=NC2 [midazolam]
exposure relative to administration alone [2]: 4%

CCOc1cc([C@@H](CS(C)(=O)=O)N2C(=O)c3cccc(NC(C)=O)c3C2=O)ccc1OC [apremilast]
fraction of apremilast excreted unchanged in the urine ([1]; KETO study, overall): < 5% | CL/F ([1]; apremilast 20 mg single oral dose alone, n = 18, arithmetic mean (SD)): 10.2 (3.5) l h^−1 | increase of AUC(0,∞) by ketoconazole [1, 6]: ≈ 36% | increase of Cmax by ketoconazole [1, 6]: 5% | change in renal clearance [1, 7]: no meaningful change | increase in the percentage of urinary excretion [1, 7]: approximately 36% | Tmax [1]: 4 h | Vd/F [1]: 84 L | Tmax ([1]; 20 mg): 2.5 h | Vd/F ([1]; 20 mg): 111 L | AUC(0,∞) Ratio (90% CI) [1, 8]: 136.4 (126.2, 147.5) % | CL/F Ratio (90% CI) [1, 8]: 73.3 (67.8, 79.2) % | Cmax Ratio (90% CI) [1, 8]: 104.9 (92.2, 119.3) % | Vz/F Ratio (90% CI) [1, 8]: 77.5 (69.8, 86.1) % | t1/2 Ratio (90% CI) [1, 8]: 106.5 (100.3, 112.7) % | increase in Cmax ([3]; after i.v. rifampicin vs apremilast alone): 13% | CL/F ([3]; apremilast 30 mg single oral dose alone, n = 21, arithmetic mean (SD)): 10.0 (3.02) l h^−1 | Tmax ([3]; apremilast 30 mg single oral dose alone, n = 21, median (range)): 2.0 (0.5–5.0) h | Tmax ([3]; both, human, plasma, oral): 1.25 h | Vd/F ([3]; both, human, plasma, oral): 115 L | Tmax ([3]; both, human, plasma, po): 1 h | Vd/F ([3]; both, human, plasma, po): 342 L | half-life ([3]; both, human, plasma, po): 6.31 h | Tmax ([3]; both, human, plasma, po, 30 mg): 2 h | Vd/F ([3]; both, human, plasma, po, 30 mg): 119 L | half-life ([3]; both, human, plasma, po, 30 mg): 8.2 h | decrease of Cmax [3, 9]: approximately 43% | decrease of mean AUC(0,∞) [3, 9]: ≈ 72% | increase of apremilast clearance [3, 9]: ≈ 3.6 fold | AUC(0,∞) Ratio (90% CI) [3, 10]: 95.71 (88.0, 104.1) % | Cmax Ratio (90% CI) [3, 10]: 113.1 (103.2, 123.9) % | rate of metabolism by CYP isoform (CYP3A4): high rate | rate of metabolism by CYP isoform (CYP1A2): lower rates of metabolism | rate of metabolism by CYP isoform (CYP2A6): lower rates of metabolism | transporter substrate (MDR1): is a MDR1 substrate | transporter substrate (OATP1B1): not a substrate | transporter substrate (OATP1B3): not a substrate | dose excreted unchanged in urine [4]: 3% | stability [5]: stable
